Data set [1] in a line: Intrinsic clearance in CD1 mouse liver microsomes at 1 uM preincubated for 5 mins followed by NADPH addition and measured after 45 mins by LC/MS/MS analysis. In kind it is ADME, microsome. The note with it: read-out: CLH. (In general: Microsomes from liver hold many membrane-bound enzymes, among them those of drug oxidation.)
In the next data set the test system is Mus musculus. The data set can be described thus: Drug metabolism in mouse plasma assessed as glucuronidation of the N-pyridinyl site formation at 25 mg/kg, po by HPLC analysis. In kind it is ADME, organism-based. To be noted: in vivo.
Data set [2] can be described thus: Intrinsic clearance in Sprague-Dawley rat liver microsomes at 1 uM preincubated for 5 mins followed by NADPH addition and measured after 45 mins by LC/MS/MS analysis. In kind it is ADME, microsome. The note with it: read-out: CLH.
Data set [3] can be described thus: Half life in CD1 mouse liver microsomes at 1 uM preincubated for 5 mins followed by NADPH addition and measured by LC/MS/MS analysis. In kind it is ADME, microsome. The note with it: CD1, mouse, liver microsomes.
Data set [4] is described as follows: Lipophilicity, log P of the compound. In kind it is physicochemical. To be noted: octanol/water.
Data set [5] can be described thus: Drug uptake in BALB/c mouse heart at 25 mg/kg, po via gavage measured after 4 hrs post dose by […]. Format: ADME, organism-based. The note with it: read-out: Drug uptake. In a few lines: (§1)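 BALB/c mice get a single oral gavage dose of 25 mg/kg; tissues are collected 4 h post-dose. About 100 mg tissue is diluted 5-fold in PBS and homogenized. Homogenate is extracted as for plasma (ketoconazole internal standard, acetonitrile extraction) and quantified by HPLC-UV at 291 nm, 0.1 μM detection limit, n=2.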

The nature of data set [6]: Drug uptake in BALB/c mouse spleen at 25 mg/kg, po via gavage measured after 4 hrs post dose by […]. To be noted: read-out: Drug uptake. In kind it is ADME, organism-based. In a few lines: as §1
The nature of data set [7]: Intrinsic clearance in human liver microsomes at 1 uM preincubated for 5 mins followed by NADPH addition and measured after 45 mins by LC/MS/MS analysis. In kind it is ADME, microsome. To be noted: read-out: CLH.
The nature of data set [8]: Hepatic clearance in CD1 mouse liver microsomes at 1 uM preincubated for 5 mins followed by NADPH addition and measured after 45 mins by LC/MS/MS analysis. In kind it is ADME, microsome.
Data set [9] can be described thus: Hepatic clearance in human liver microsomes at 1 uM preincubated for 5 mins followed by NADPH addition and measured after 45 mins by LC/MS/MS analysis. Format: ADME, microsome.
Data set [10] in a line: Half life in human liver microsomes at 1 uM preincubated for 5 mins followed by NADPH addition and measured by LC/MS/MS analysis. The note with it: liver microsomes. In kind it is ADME, microsome.
The nature of data set [11]: Half life in Sprague-Dawley rat liver microsomes at 1 uM preincubated for 5 mins followed by NADPH addition and measured by LC/MS/MS analysis. In kind it is ADME, microsome. To be noted: Sprague-Dawley, liver microsomes.
Data set [12] in a line: Maximum plasma concentration in BALB/c mouse at 25 mg/kg, po via gavage by […]. Format: ADME, organism-based. The arrangement: dose 25 mg/kg, route oral. In a few lines:
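Single oral gavage dose of 25 mg/kg in BALB/c mice; blood sampled at 1, 2, 4, 6, 10, 16, 24 h. Plasma is diluted in PBS with ketoconazole internal standard, extracted with 80% acetonitrile, dried and redissolved. Analysed by reversed-phase HPLC with UV at 291/250 nm, 0.1 μM detection limit. Lifetime is time until undetectable.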

Data set [13] is described as follows: Drug uptake in BALB/c mouse liver at 25 mg/kg, po via gavage measured after 4 hrs post dose by […]. In kind it is ADME, organism-based. The note with it: read-out: Drug uptake. In a few lines:
as §1

Data set [14] is described as follows: Hepatic clearance in Sprague-Dawley rat liver microsomes at 1 uM preincubated for 5 mins followed by NADPH addition and measured after 45 mins by LC/MS/MS analysis. In kind it is ADME, microsome. Put shortly:
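Pooled liver microsomes at 0.5 mg/mL: human (mixed gender), male Sprague-Dawley rat, or male CD-1 mouse, with test compound at 1 μM, triplicate. In vitro t1/2 is scaled to CLint (45 mg microsomes/g liver; 45 g liver/kg scaling factor). CLhep uses well-stirred model with hepatic blood flow 21 (human), 70 (rat), 90 (mouse) mL/min/kg.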

Data set [15] can be described thus: Drug uptake in BALB/c mouse lungs at 25 mg/kg, po via gavage measured after 4 hrs post dose by […]. Format: ADME, organism-based, Lung. To be noted: read-out: Drug uptake. In a few lines: as §1
The nature of data set [16]: Drug uptake in BALB/c mouse brain at 25 mg/kg, po via gavage measured after 4 hrs post dose by […]. To be noted: read-out: Drug uptake. In kind it is ADME, organism-based. In a few lines: as §1
Data set [17] in a line: Drug uptake in BALB/c mouse blood at 25 mg/kg, po via gavage measured after 4 hrs post dose by […]. Format: ADME, organism-based. To be noted: read-out: Drug uptake. In a few lines: as §1

The structures appear in SMILES notation. Where only a bound is given, the exact number is not on record here.

On to `O=C(N[C@@H](Cn1ccnc1)c1ccc(-c2ccc(F)cc2)cc1Cl)c1ccc(-c2nnc(-c3ccncc3)o2)cc1`, for which the CLint scaled at 1 µM amounted to 99 mL/min/kg in data set [1], 52.3 mL/min/kg in data set [2] and 23.5 mL/min/kg in [7]. The Drug metabolism result in the data set on Mus musculus is recorded as “Metabolite_Detected”. In addition, the half-life (commonly how long it takes for the measured level to halve) at 1 µM worked out at 55 min in data set [3], 53 min in [10] and 54 min in data set [11]. Further, the logP (commonly a log measure of how a compound divides between an organic and an aqueous phase) in data set [4] was 5.27. Moreover, the concentration at 4 h in data set [5] was 100 nM; in data set [6], less than 100 nM; in data set [13], 400 nM; in [15], 1000 nM; in data set [16], less than 100 nM; in data set [17] it was less than 100 nM. Further, the CLhep predicted at 1 µM in data set [8] was 47.1 mL/min/kg; in [9] it was 11.1 mL/min/kg; in data set [14], 29.9 mL/min/kg. Besides, the Cmax – broadly, the peak of the concentration-time curve – in data set [12] is less than 100 nM.

These data come from ChEMBL document CHEMBL4257584, “Sterol 14α-Demethylase Structure-Based Optimization of Drug Candidates for Human Infections with the Protozoan Trypanosomatidae” (J Med Chem, 2018).
